Sampled rows, rich in hits. Any-hit rate of the full collection: about 2.6%.
Hsp70 act: Hsp70 transcriptional activation, primary screen | HeLa Hsp70 promoter luciferase reporter, luminescence; scaled: vehicle 0, proteasome-inhibitor control 100% | activation, % at 10 µM | actives 0.04% (n = 200,000);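 active means activation above the mean across all tested compounds plus 3 SD, cutoff set per campaign, cut at about 5.5% in these data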
MDM2 E3 inh: inhibitors of human Mdm2 E3 ubiquitin ligase; cell-based MDM2 ubiquitination luciferase reporter, 2 h; 0 = plate control, 100 = twice control, blank-subtracted; actives 0.11% (n = 210,000); signal enhancement, % at 5 µM; AID 1230;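 active means signal enhancement of 30% or more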;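 further: luminescence tracks abundance of the self-degrading MDM2-luciferase fusion protein; higher signal means inhibition of MDM2 E3 ligase activity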
Target sequence (Q00987 whole entry, looked up, the tested form may be a part): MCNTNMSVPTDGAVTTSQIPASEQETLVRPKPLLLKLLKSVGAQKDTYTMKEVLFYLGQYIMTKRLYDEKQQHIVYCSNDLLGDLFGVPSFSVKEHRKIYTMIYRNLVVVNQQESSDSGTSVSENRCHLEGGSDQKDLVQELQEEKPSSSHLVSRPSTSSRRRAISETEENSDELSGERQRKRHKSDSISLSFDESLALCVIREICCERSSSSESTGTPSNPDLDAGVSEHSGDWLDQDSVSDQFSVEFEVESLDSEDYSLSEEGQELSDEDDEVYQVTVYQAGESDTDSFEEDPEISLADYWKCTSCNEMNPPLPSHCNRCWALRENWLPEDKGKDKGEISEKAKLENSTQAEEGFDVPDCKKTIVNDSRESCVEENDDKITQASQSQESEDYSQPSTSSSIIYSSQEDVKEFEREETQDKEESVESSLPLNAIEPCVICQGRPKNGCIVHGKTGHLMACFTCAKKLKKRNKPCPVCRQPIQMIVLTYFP
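Assay system: stable mammalian line carrying autodegrading MDM2–luciferase fusion reporter; amount: 2000 cells seeded into each well; buffer or medium: DMEM; benchmarks: plate control and blank wells; signal: luciferase luminescence; timing: 2 h compound exposure at 37 °C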
HSV augment: increases HSV replication in cells. HSV replication augmentation in cells, fold increase. maximum fold increase. actives 0.005% (n = 220,000). AID 1956; in the data active means maximum fold increase above about 1.5; tested in PC3 cells
Rad51 HR inh: blocks human Rad51 in homologous recombination; hRad51 DNA strand exchange, fluorescence dequenching; Q06609; actives 0.085% (n = 200,000); inhibition, % at 10 µM;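 active means inhibition above 40% at the single screening dose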
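Assay system: Human Rad51 nucleoprotein filaments preassembled on unlabelled ssDNA | Reagent: Donor/quencher-labelled 47-bp dsDNA substrate | Doses: One concentration, 10 µM final | Times: 37 °C 15-min filament assembly, 30-min compound preincubation, 15-min exchange | Technique: Fluorescein emission 520 nm, excitation 485 nm | Benchmarks: Plate control and blank wells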
HSF1 activator: increases HSF-1 driven luciferase reporter signal | NIH3T3-HGL HSF-1 luciferase reporter, MG132, 8 h; 100% = twice DMSO control signal | activation, % at 9 µM | actives 1.7% (n = 300,000);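 active means mean replicate activation of at least 50% with a set share of replicates each reaching 50%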
HSF1 inhib: HSF1 inhibition; actives 0.77% (n = 300,000); AID 2098; activity change, negative = inhibition, % at 7.5 µM (by protocol); NIH3T3-HGL HSE-luciferase, MG132-induced, luminescence 8 h; hits give low values;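 active means more than half of replicate wells show activity change below -50%, luminescence cut by over half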;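 further: luciferase reports HSF-1 transcriptional activity via heat shock element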
Hits are given with their value; . = inactive; / = no result given.

SMILES	Hsp70 act	MDM2 E3 inh	HSV augment	Rad51 HR inh	HSF1 activator	HSF1 inhib
COc1ccc(C(=O)Cn2c(C)nc([N+](=O)[O-])c2Br)cc1	/	.	.	.	172	.
CCN(CC(=O)Nc1ccc2c(c1)OCCO2)C(=O)/C=C/c1cccc(Br)c1	/	/	/	/	.	.
CS(=O)(=O)c1nc(-c2ccco2)cc(C(F)(F)F)n1	.	.	.	.	.	-74.1
Cc1ccc(/C=N/Nc2cccc3cccnc23)c(O)c1	.	.	.	.	68.3	.
COCCCNC(=O)/C(C#N)=C/c1ccc(F)cc1	.	.	.	.	68.5	.
C=CCNc1ncnc2c1[nH]c1ccc(C)cc12	.	.	.	.	62.0	.
O=C(Nc1ccc(S(=O)(=O)Nc2nccs2)cc1)c1cccc(N2C(=O)c3ccccc3C2=O)c1	.	.	.	.	.	.
O=C(Nc1ccnn1C1CCN(Cc2c[nH]c3ccccc23)CC1)c1ccccc1	/	/	/	/	.	.
CC(C)n1nc(C(=O)OCn2nnc3ccccc3c2=O)c2ccccc2c1=O	.	.	.	.	.	.
COc1ccc(/C=N/Nc2nnc(C)n2N)cc1OC(C)=O	/	/	/	/	79.6	.
CCC(=O)Nc1ccc(/C(C)=N\NC(=O)c2ccc(C)s2)cc1	.	.	.	.	.	.
CCc1ccc(N2C(=O)CN(Cc3ccccc3)C2=S)cc1	/	/	/	/	.	.
COc1ccc(OCC(=O)N/N=C(\C)CC(=O)Nc2cccc([N+](=O)[O-])c2)cc1	.	32.1	.	.	.	.
COc1ccc(Cn2c(CCC(=O)Nc3ccc(C)cc3)nc3cccnc32)cc1	.	.	.	.	54.3	.
O=C(Cc1c(Cl)cccc1Cl)Nc1cccnc1	.	.	.	.	.	.
Nn1c(-c2cccs2)nc2sc3c(c2c1=O)CCCC3	.	.	.	.	70	.
CN(C(=O)CCNC(=O)Cn1cnc2ccccc2c1=O)c1ccc(F)cc1	/	/	/	/	.	.
CC(=O)N1C(C)(C)CC(=NOS(=O)(=O)c2ccccc2)CC1(C)C	.	.	.	.	/	/
COc1ccccc1C(=O)NC(=S)N1CCCc2ccccc21	.	.	.	.	.	-61
CC1(C)CC(=O)C2=C(C1)Nc1nc(SCCN3CCOCC3)[nH]c(=O)c1C2c1cccs1 (stereo not drawn)	.	30.7	.	.	.	.
Cc1nnc(N/N=C/c2ccc(Br)cc2)n1N	/	/	/	/	52.5	.
Cc1c(/C=N/Nc2nc3ccccc3[nH]2)c2ccccc2n1C	/	.	.	.	332	.
N#Cc1ccccc1NC(=O)c1ccc2c(c1)OCCO2	/	/	/	/	.	.
CCOc1cc(/C=C2\C(=O)N(Cc3ccc(C)cc3)C(C)=C2C(=O)OC)ccc1O	.	.	.	/	77	.
COc1ccc(OC)c(NC(=O)NCc2cccnc2)c1	/	/	/	/	.	.
SMILES	Hsp70 act	MDM2 E3 inh	HSV augment	Rad51 HR inh	HSF1 activator	HSF1 inhib
S=C1SCN(Cc2cccnc2)CN1Cc1cccnc1	/	.	.	.	.	-86.1
Cc1ccc(NC(=O)c2ccc(OC(=O)COc3cccc(Cl)c3)cc2)cc1	.	.	.	.	.	.
O=S(=O)(Nc1cccc(-n2cnnn2)c1)c1ccccc1C(F)(F)F	/	/	/	/	.	.
COCCNC(=O)/C(C#N)=C/c1ccc(OCc2ccc(F)cc2)cc1	.	.	.	.	.	.
O=C(COC(=O)/C=C/c1ccc(S(=O)(=O)N2CCc3ccccc32)cc1)NC1CCS(=O)(=O)C1 (stereo not drawn)	.	.	.	.	.	.
O=C(O)c1ccc(S(=O)(=O)N2CCC(n3nnc4cc(C(F)(F)F)ccc43)CC2)cc1	/	/	/	/	.	.
O=C(NCc1ccccn1)c1cc(-c2ccccc2)nc2ccccc12	.	/	.	/	.	.
COCCCNCCOc1ccc(C)cc1[N+](=O)[O-]	.	.	.	.	58.7	.
Oc1ccc(/C=N/Nc2cccc3cccnc23)c(O)c1	.	.	.	.	84.9	.
COc1ccc(NS(=O)(=O)c2ccc3ccccc3c2)c2ncccc12	/	/	/	/	393	.
CCOC(=O)/C(=N/Nc1ccc(Cl)cc1)Sc1nnnn1-c1ccc(C)cc1	.	/	.	/	73.7	.
Nc1c(C(=O)c2ccccc2)sc2nsc(SCCN3CCCC3)c12	/	.	/	.	118.4	.
CN1C(=O)/C(=C\c2ccccc2F)Sc2ccc(C(=O)NC3CCN(Cc4ccccc4)CC3)cc21	/	/	/	/	.	.
COC(=O)c1ccc2c(=O)[nH]c(CSc3nc(-c4ccc(F)cc4)cs3)nc2c1	.	.	.	/	.	.
CCn1c(Cn2nnc(-c3ccccc3)n2)nnc1SCC(=O)Nc1cccc(C(C)=O)c1	.	.	.	.	.	.
COc1cc(C(=O)Nc2ccc(Nc3ccccc3)cc2)cc(OC)c1OC	/	/	/	/	58	.
CCCC(=O)Nc1ccc(Oc2ccc(NC(=O)CCC)cc2)cc1	.	/	.	.	.	.
Fc1ccc(C2c3[nH]c4ccccc4c3CCN2Cc2ccoc2)cc1 (stereo not drawn)	.	.	.	/	.	.
O=C1Nc2cc(C(F)(F)F)ccc2N2CCCCC12 (stereo not drawn)	/	/	/	/	.	.
O=C(O)c1cccc(NC(=O)c2ccccc2NC(=O)c2ccccc2F)c1	/	/	/	/	.	-68
O=C(O)C1C2C=CC(O2)C1C(=O)Nc1ccc2c(c1)OCCO2 (stereo not drawn)	.	.	.	.	.	-74
COc1cc(OC)c(OC)cc1CN(C)CCc1ccccn1	.	.	.	.	74	.
N/C(=N\OC(=O)/C=C/c1ccccc1Cl)c1cccnc1	/	.	.	/	57	.
O=C1/C(=C\c2ccccc2)CCc2c1[nH]c1ccccc21	.	.	.	.	108.7	.
COc1ccc(CN(C)CCc2ccccn2)cc1OC	.	.	.	.	.	.
SMILES	Hsp70 act	MDM2 E3 inh	HSV augment	Rad51 HR inh	HSF1 activator	HSF1 inhib
COc1cccc(-n2nc(-c3ccnn3-c3cccc(Cl)c3)c(=O)n(C)c2=O)c1	/	/	.	.	.	-54
COc1ccc(CCN2CC(C(=O)N(C)CCOc3ccccc3)CCC2=O)cc1 (stereo not drawn)	/	/	/	/	.	.
COc1cc(SC)ccc1C(=O)Nc1ncc(Cl)cc1Cl	.	.	.	.	63	.
Cc1ccc(S(=O)(=O)N2CCN(C(=O)CSc3ccc(Cl)cc3)CC2)cc1	/	/	/	/	74.5	.
C=C1CCC[C@]2(C)C[C@H]3OC(=O)C(CNCCN(CC)CC)[C@H]3CC12 (stereo partly drawn)	/	/	/	/	61.0	.
CCCNC(=O)COC(=O)c1c2c(nc3ccccc13)CCC2	/	/	/	/	.	.
Cc1ccc(S(=O)(=O)N2CCN(C(=O)C(C)Cn3cncn3)CC2)cc1 (stereo not drawn)	/	/	/	/	.	.
O=C(NNc1cccc(Cl)n1)Nc1cccc(C(F)(F)F)c1	.	.	.	.	.	.
CCc1ccc(OCC(=O)N(CC)CC)cc1	.	.	.	.	.	.
NC(=O)c1ccc(C(F)(F)F)n(Cc2ccc(Cl)cc2)c1=O	.	.	.	.	.	.
O=C(NCCN1CCCC1)c1ccc(Br)cc1	/	/	/	/	.	.
CC1CC(C)CN(S(=O)(=O)c2cc3c4c(c2)CCC(=O)N4CCC3)C1 (stereo not drawn)	/	/	/	/	.	.
COc1ccc(OC)c2c1C(=O)c1ccccc1C2=O	.	.	.	.	.	.
COc1ccc(Br)cc1CN1CCN(Cc2c[nH]c3ccccc23)CC1	/	/	/	/	55	.

Bioassay records as filed in PubChem.
